Most compounds without a hit are left out; they make up all but 2.6% or so of the library.
SENP7 inh = inhibitors of human SENP7 protease | Q9BQF6 | recombinant SENP7, Z-RLRGG-aminoluciferin luminescence, 40 min | inhibition, % at 5 µM | 1.5% of 330,000 active | AID 434973;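 active means inhibition above about 50% at the single test dose, limit read from the data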
Target sequence (Q9BQF6 706-1050 limits assumed): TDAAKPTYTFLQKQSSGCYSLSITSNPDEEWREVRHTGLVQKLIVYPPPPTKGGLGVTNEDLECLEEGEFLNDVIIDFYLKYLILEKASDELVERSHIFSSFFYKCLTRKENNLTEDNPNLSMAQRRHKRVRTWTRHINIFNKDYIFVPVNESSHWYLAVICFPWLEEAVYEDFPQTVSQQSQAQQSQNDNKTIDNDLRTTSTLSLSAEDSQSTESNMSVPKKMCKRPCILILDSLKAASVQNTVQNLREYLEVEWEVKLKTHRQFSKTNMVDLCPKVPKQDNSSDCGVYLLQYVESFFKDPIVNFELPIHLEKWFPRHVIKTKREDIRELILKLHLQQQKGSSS
SENP8 block-1 = inhibitors of human SENP8 protease. Q96LD8. recombinant SENP8, Nedd8 substrate fluorescence. inhibition, % at 20 µM. 0.64% of 360,000 active; in the data active means inhibition mostly above about 40%, no sharp cut-off; inactive means mostly below about 27%
SENP6 block = SENP6 protease inhibition | inhibition, % at 10 µM | Recombinant SENP6 catalytic domain, aminoluciferin luminescence | AID 2599 | 1.8% of 330,000 active;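 active means inhibition above about 50% at the single tested dose, limit read from the data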
SENP1 FRET inh = blocks the human SENP1 SUMO protease catalytic domain; Q9P0U3; recombinant SENP1 catalytic domain, CyPet-SUMO1-YPet FRET cleavage; inhibition, % at 10 µM; 0.21% of 360,000 active; AID 624204;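 active means inhibition at least 30% at 10 µM, raw YFP signal under a set limit, fluorescence ratio 0.5 to 1.5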
Target sequence (Q9P0U3 419-644 limits assumed): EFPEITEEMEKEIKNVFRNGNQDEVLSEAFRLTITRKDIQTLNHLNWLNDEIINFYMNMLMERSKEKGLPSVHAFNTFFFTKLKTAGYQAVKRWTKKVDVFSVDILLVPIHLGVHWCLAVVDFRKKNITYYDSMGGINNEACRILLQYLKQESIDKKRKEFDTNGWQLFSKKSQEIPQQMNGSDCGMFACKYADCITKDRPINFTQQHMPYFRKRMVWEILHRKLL
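System: Recombinant human SENP1 catalytic domain, His6-tagged | Incubation: Enzyme reaction for 50 min at room temperature, dark | Medium: Tris pH 8 with BME, BSA, NP40 and catalase | Also added: 25 nM SUMO1 FRET substrate | Compound: 10 µM single point, 0.5% DMSO | Measured by: FRET fluorescence in CFP and YFP emission channels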
Platelet DG rel = platelet dense granule release activity. human platelet-rich plasma, SFLLRN dense granule ATP release, luminescence. inhibition, %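 (compounds screened at 7.5 µM in platelet-rich plasma)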. 0.22% of 300,000 active;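 active means mean replicate score, as percent of positive control, at or above 50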
SENP8 block-2 = inhibitors of human SENP8 protease | inhibition, % at 10 µM | AID 2540 | purified SENP8, Z-RLRGG-aminoluciferin cleavage, luminescence | Q96LD8 | 1.2% of 330,000 active; in the data active means inhibition above about 50%
SENP8 inh conf = SENP8 (human) inhibition, single concentration confirmation; shares compounds with SENP8 block-1; purified SENP8, Nedd8-AMC/pro-Nedd8 cleavage fluorescence, 30 min; inhibition, % at 25 µM; 15% of 1,400 active; in the data active means inhibition mostly above about 39%, no sharp cut-off; inactive means mostly below about 34%
Large screens that a line does not name were inactive (follow-up assays come after a bar, where shown).

Cc1[nH]n(-c2ccccc2)c(=O)c1S(=O)(=O)c1ccccc1	SENP8 block-1 71 | SENP8 inh conf 43
O=[N+]([O-])c1ccc(N/N=C2\CC3CC=CC23)c([N+](=O)[O-])c1 (stereo not given)	SENP8 block-1 40 | SENP8 inh conf inactive
CSC(=S)N/N=C(\C)c1ccc(Br)cc1	none
CC1CCCN(c2ccc(C(=O)Nc3ccc4c(c3)OCO4)cc2[N+](=O)[O-])C1 (stereo not given)	SENP8 block-1 43 | SENP8 inh conf inactive
CC(NC(=O)c1ccc(Cn2cc([N+](=O)[O-])cn2)o1)c1ccccc1 (stereo not given)	SENP8 block-1 50 | SENP8 inh conf inactive
COc1cc(C(=O)NCC(c2ccc(F)cc2)N2CCOCC2)ccc1OCc1ccccc1Cl (stereo not given)	none
O=c1cc(CSc2nnc(Nc3ccccc3F)s2)nc2sccn12	none
Cc1nc(-[n+]2nc(-c3ccncc3)nn2-c2ccccc2)sc1C	SENP8 block-1 41 (no result: SENP7 inh, SENP6 block, Platelet DG rel, SENP8 block-2) | SENP8 inh conf inactive
COc1cccc(CN(C)C(=O)c2ccc(NC(=O)CC3SC(N4CCCC4)=NC3=O)cc2)c1OC (stereo not given)	none
COc1cccc(C(C(=O)NCc2ccccc2)N2CCN(CCN3CCOCC3)CC2)c1OC (stereo not given)	none (no result: SENP7 inh, SENP6 block, Platelet DG rel, SENP8 block-2)
O=C(CSc1nc2cc(Cl)ccc2s1)NCc1ccc2c(c1)OCO2	SENP8 block-1 44 | SENP8 inh conf inactive
CCN(CC)c1ccc(Nc2cc3n(c(=O)n2)CCc2cc(OC)c(OC)cc2-3)cc1	none
CC(C)(C)OC(=O)NCCCCCNC(=O)c1nc[nH]c1C(=O)N1CCc2ccccc2C1	SENP8 block-1 48 (no result: Platelet DG rel) | SENP8 inh conf 57
COc1c(O)cc(O)c2c(=O)cc(-c3ccccc3)oc12	SENP8 block-1 69 (no result: Platelet DG rel) | SENP8 inh conf inactive
O=C(CN(C(=O)c1csnn1)c1ccccc1F)NCc1ccccc1	none
Cc1cc(NC(=O)COC(=O)C2CCC(=O)N2)c([N+](=O)[O-])cc1C (stereo not given)	none
COC(=O)c1c(-c2ccc(F)cc2)csc1NC(=O)c1ccco1	none
CCOc1ccc(N2Nc3n[nH]c(N)c3N2)cc1	SENP8 block-1 49.0 | SENP8 inh conf inactive
C[C@H]1CN([C@@H](C)CO)C(=O)CCCn2nncc2CO[C@H]1CN(C)S(=O)(=O)c1ccc(F)cc1	none (no result: SENP7 inh, SENP6 block, Platelet DG rel, SENP8 block-2)
CCOC(=O)c1cnc(SC)nc1Oc1cccc(NS(=O)(=O)c2ccc(C)cc2)c1	none
Cn1c(=O)n(Cc2ccccc2)c(=O)c2c1nc1n2CCCN1C1CCCCC1	SENP8 block-1 45 | SENP8 inh conf inactive
CN1CCN(Cc2nc3ccccc3c(=O)n2Cc2nc(-c3ccc([N+](=O)[O-])cc3)cs2)CC1	SENP8 block-1 47 | SENP8 inh conf inactive
Cc1[nH]c2ccccc2c1/C=C/c1cc[n+](C)cc1	SENP8 block-1 44 (no result: SENP7 inh, SENP6 block, SENP8 block-2) | SENP8 inh conf inactive
COc1ccc(NCc2ccc([N+](=O)[O-])s2)cc1	none
Nc1nc(-c2ccc(Oc3ccccc3)cc2)cs1	none
CCOC(=O)C1C(=O)CC(C)(O)C(C(=O)OCC)C1c1ccc([N+](=O)[O-])cc1 (stereo not given)	SENP8 block-1 46 | SENP8 inh conf inactive
Cc1cc(C(=O)NN)c2cc(Br)ccc2n1	none
COc1cc(NCCCNC(C)C)c2nccc(C)c2c1	SENP8 block-1 65 (no result: SENP7 inh, SENP6 block, Platelet DG rel, SENP8 block-2) | SENP8 inh conf 48
O=C(COC(=O)c1ccc([N+](=O)[O-])o1)NC1CCS(=O)(=O)C1 (stereo not given)	SENP8 block-1 50 | SENP8 inh conf 89
Cc1cc(C)cc(Nc2ccc([N+](=O)[O-])nc2[N+](=O)[O-])c1	SENP8 block-1 41 | SENP8 inh conf inactive
CC1Cc2ccccc2N1C(=O)COC(=O)c1ccco1 (stereo not given)	none (no result: SENP7 inh, SENP6 block, Platelet DG rel, SENP8 block-2)
OCCCNc1ncnc2c1ncn2[C@H]1CN(Cc2ccco2)C[C@@H](CO)O1	none (no result: SENP7 inh, SENP6 block, Platelet DG rel, SENP8 block-2)
COC1(NC(=O)c2ccccc2)C(C)=CC(=O)C=C1C	none
O=C(COC(=O)c1ccc([N+](=O)[O-])o1)NCc1ccc(F)cc1	SENP8 block-1 43 (no result: Platelet DG rel) | SENP8 inh conf 78
O=C(CCN1N=C(c2ccccc2)CCC1=O)NCCCN1CCOCC1	none
O=C(Cc1ccc2c(c1)OCO2)NN=Cc1ccc([N+](=O)[O-])o1	SENP8 block-1 39 (no result: Platelet DG rel) | SENP8 inh conf inactive
COc1cc(-c2cc(=O)c3ccccc3o2)ccc1O	none
O=c1c2ccccc2c(C=NCc2ccccn2)c(O)n1-c1ccccc1	SENP8 block-1 26 | SENP8 inh conf inactive
O=C(N/N=C/CCc1ccccc1)c1ccccc1	SENP8 block-1 47 | SENP8 inh conf inactive
Cc1cccn2c(=O)c(C=C(C#N)C#N)c(N3CCN(C)CC3)nc12	none
Cc1ccc(-c2nnc(-c3ccncc3)n2-c2ccc(C)cc2)cc1	SENP8 block-1 62 | SENP8 inh conf inactive
CN(C)CCN(C(=O)c1ccc(N2C(=O)CCC2=O)cc1)c1nc2cc3c(cc2s1)OCO3	SENP8 block-1 58.8 | SENP8 inh conf 47.8
COc1ccc(Nc2nc(N)nc(CN3CCc4ccccc4C3)n2)cc1	SENP8 block-1 44 | SENP8 inh conf inactive
O=[N+]([O-])c1ccc(N2CCOCC2)nc1	none
C/C(=N\Nc1ccc(S(=O)(=O)Nc2ccccc2)cc1[N+](=O)[O-])c1ccc(N2CCOCC2)cc1	SENP8 block-1 43.8 | SENP8 inh conf inactive
COc1ccc(-c2ncncc2-c2csc(C)n2)c(O)c1OC	none
Nc1ccccc1O	SENP8 block-1 58 (no result: Platelet DG rel) | SENP8 inh conf inactive
COc1cc(/C=C2/CCc3ccccc3C2=O)cc(OC)c1OC	none
Cc1ccccc1C1=C/C(=C(\SS/C(C(=O)c2ccc(OCC(=O)O)c(Cl)c2Cl)=C2\C=C(c3ccccc3C)SS2)C(=O)c2ccc(OCC(=O)O)c(Cl)c2Cl)SS1	SENP8 block-1 41 (no result: SENP7 inh, SENP6 block, Platelet DG rel, SENP8 block-2) | SENP8 inh conf 56
CC1=NN(c2ccccc2)C(=O)C1C=Nc1ccc(N(C)C)cc1 (stereo not given)	SENP8 block-1 17 | SENP8 inh conf inactive
COC(=O)[C@]1(Cc2ccccc2)N[C@H](CN(C)C(=O)Nc2ccc(C)cc2)[C@@H]2C(=O)N(C)C(=O)[C@@H]21	none (no result: Platelet DG rel)
O=C1CCC2(CC1)NC(=O)N(c1ccccc1)N2	SENP8 block-1 36.7 | SENP8 inh conf inactive
NNc1nnc2c3cc(F)ccc3n(CCc3ccccc3)c2n1	SENP8 block-1 52 | SENP8 inh conf inactive
C=CCn1c(O)c(N=NC(=S)Nc2ccccc2F)c2ccccc21	none
CCOc1cc(C(=O)NCc2ccc3c(c2)OCO3)cc(OCC)c1OCC	none
COc1cc(NC(=O)c2cc(-c3ccc4c(c3)OCO4)on2)cc(OC)c1OC	none
COc1ccc(-c2noc(C3CCCN(C(=O)c4ccccc4OC)C3)n2)cc1OC (stereo not given)	none
